Source: ChEMBL document CHEMBL1122351, “Synthesis of (E)-1-(5-chlorothien-2-yl)-2-(1H-imidazol-1-yl)ethanone 2,6-dichlorophenylhydrazone hydrochloride, a novel, orally active antifungal agent” (1983)
Values after ≈ are worked out from the molar mass of the structure shown.

Key:
Cavia porcellus [1] = experiment: Effect of topical administration (1% w/v) on course of expt. Ringworm infections in guinea pig by Trichophyton mentagrophytes; assay type: functional
How it was run: (§1)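 Female guinea pigs, eight per group, shaved backs infected with a saline suspension of T. mentagrophytes spores. Drug given orally or applied topically; topical positive control was a 1% w/v solution in polyethylene glycol 200. Disease course followed by culture of skin and hair samples from on and around the infection sites. Result given as % reduction in recovery versus control.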

Rattus norvegicus [2] = experiment: Percent reduction in recovery of Candida albicans (experimental vaginitis) in rats by topical administration at 1% w/v; assay type: functional, Vagina
Candida albicans [3] = experiment: In vitro antifungal activity against Candida albicans 3153; assay type: functional
How it was run: (§2)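 Agar dilution in Sabouraud dextrose agar in microtitre wells. Drug stock in Me2SO, serial twofold dilutions to final 0.8–100 µg/mL, final Me2SO 1%. Candida inoculum 10^4 cells/mL, read after 24 h at 37 °C. Dermatophytes used mycelial inocula, read after 5 days at […]. MIC is the highest dilution with no visible growth. Run in duplicate.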

Candida albicans [4] = experiment: In vitro antifungal activity against Candida albicans B; assay type: functional; how it was run: as §2
Candida albicans [5] = experiment: In vitro antifungal activity against Candida albicans GB; assay type: functional; how it was run: as §2
Epidermophyton floccosum = experiment: In vitro antifungal activity against Epidermophyton floccosum; assay type: functional; how it was run: as §2
Microsporum canis = experiment: In vitro antifungal activity against Microsporum canis; assay type: functional; how it was run: as §2
Trichophyton rubrum = experiment: In vitro antifungal activity against Trichophyton rubrum; assay type: functional; how it was run: as §2
Trichophyton benhamiae = experiment: In vitro antifungal activity against Trichophyton mentagrophytes; assay type: functional, Arthroderma benhamiae; how it was run: as §2
Candida albicans [6] = experiment: In vitro antifungal activity against Candida albicans A; assay type: functional; how it was run: as §2
Cavia porcellus [7] = experiment: Effect of oral administration (30 mg/kg) on course of expt. Ringworm infections in guinea pig by Trichophyton mentagrophytes; assay type: functional; how it was run: as §1
Cavia porcellus [8] = experiment: Effect of topical administration (2% w/v) on course of expt. Ringworm infections in guinea pig by Trichophyton mentagrophytes; assay type: functional; how it was run: as §1
Mus musculus [9] = experiment: Effect of oral administration (10 mg/kg) on recovery of Candida albicans from kidneys of mice with expt. candidal infection; assay type: functional
How it was run: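 Mice (10 per group) infected intravenously with a sublethal dose (50 × 10^4 cells) of C. albicans. Oral gavage at 0 and 24 h after infection. Kidneys excised 2 days post-infection, weighed and homogenized. Diluted homogenates plated on glucose-peptone agar for 24 h at 37 °C. Colony counts compared with infected, untreated controls and expressed as % reduction.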

Mus musculus [10] = experiment: Effect of oral administration (2.5 mg/kg) on recovery of Candida albicans from kidneys of mice with expt. candidal infection; assay type: functional
How it was run: (§3)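 Mice, 10 per group, infected intravenously with a sublethal dose (50 × 10^4 cells) of C. albicans. Oral gavage at 0 and 24 h after infection. Killed 2 days post-infection; kidneys excised, weighed, homogenized, diluted and plated on glucose-peptone agar, 24 h at 37 °C. Colony counts compared with infected untreated controls, given as % reduction.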

Mus musculus [11] = experiment: Effect of oral administration (20 mg/kg) on recovery of Candida albicans from kidneys of mice with expt. candidal infection; assay type: functional; how it was run: as §3
Mus musculus [12] = experiment: Effect of oral administration (5 mg/kg) on recovery of Candida albicans from kidneys of mice with expt. candidal infection; assay type: functional; how it was run: as §3
Rattus norvegicus [13] = experiment: Percent reduction in recovery of Candida albicans (experimental vaginitis) in rats at 10 mg/kg (po); assay type: functional, Vagina
How it was run: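 Female Wistar rats, 6 per group, hysterectomized and ovariectomized. Pseudoestrus induced and kept by s.c. estradiol diacetate (125 µg) every 3 days. Infected intravaginally with 10^7 C. albicans cells on 2 successive days, with 2 days to establish. Maximal infection meant >600 colonies per 50 µL vaginal washing. Dosed by oral gavage; % reduction in recovery versus control.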

Rattus norvegicus [14] = experiment: Percent reduction in recovery of Candida albicans (experimental vaginitis) n rats at 20 mg/kg (po); assay type: functional, Vagina
How it was run: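 Female Wistar rats, 6 per group, hysterectomized and ovariectomized. Pseudoestrus induced with subcutaneous estradiol diacetate (125 µg) after 3 weeks, then every 3 days. Infected intravaginally with 10^7 C. albicans cells on 2 successive days; treatment began 2 days later. Infection confirmed by >600 colonies per 50 µL vaginal washings. Oral dosing by gavage. Result given as % reduction in recovery versus control.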

Rattus norvegicus [15] = experiment: Percent reduction in recovery of Candida albicans (experimental vaginitis) n rats by topical administration at 1% w/v; assay type: functional, Vagina
Cavia porcellus [16] = experiment: Effect of oral administration (60 mg/kg) on course of expt. Ringworm infections in guinea pig by Trichophyton mentagrophytes; assay type: functional; how it was run: as §1

| Structure (SMILES) | MIC (Candida albicans [3]) | MIC (Candida albicans [4]) | MIC (Candida albicans [5]) | MIC (Epidermophyton floccosum) | MIC (Microsporum canis) | MIC (Trichophyton rubrum) | MIC (Trichophyton benhamiae) | MIC (Candida albicans [6]) | Reduction (Mus musculus [9]) | Reduction (Rattus norvegicus [13]) | other results |
| --- | --- | --- | --- | --- | --- | --- | --- | --- | --- | --- | --- |
| Clc1ccccc1C(c1ccccc1)(c1ccccc1)n1ccnc1 [CLOTRIMAZOLE] | – | – | – | – | – | – | – | – | – | – | Reduction (Cavia porcellus [1]): 88%; Reduction (Rattus norvegicus [2]): 75% |
| Cl.Clc1ccc(/C(Cn2ccnc2)=N\Nc2c(Cl)cccc2Cl)s1 | 12.5 µg/mL | 6.2 µg/mL | 12.5 µg/mL | 25 µg/mL | 25 µg/mL | 12.5 µg/mL | 12.5 µg/mL | 6.2 µg/mL | – | – | – |
| Cl.Clc1ccc(/C(Cn2ccnc2)=N/Nc2c(Cl)cccc2Cl)s1 [ZINOCONAZOLE HYDROCHLORIDE] | 12.5 µg/mL | 6.2 µg/mL | 12.5 µg/mL | 25 µg/mL | 25 µg/mL | 25 µg/mL | 12.5 µg/mL | 6.2 µg/mL | 65% | 47% | Reduction (Cavia porcellus [7]): 70%; Reduction (Cavia porcellus [8]): 77%; Reduction (Mus musculus [10]): 9%; Reduction (Mus musculus [11]): 44%; Reduction (Mus musculus [12]): 43%; Reduction (Rattus norvegicus [14]): 63%; Reduction (Rattus norvegicus [15]): 54% |
| CC(=O)N1CCN(c2ccc(OCC3COC(Cn4ccnc4)(c4ccc(Cl)cc4Cl)O3)cc2)CC1 (stereo not drawn) [KETOCONAZOLE] | – | – | – | – | – | – | – | – | 57% | 68% | – |
| COC1=CC(=O)C[C@@H](C)[C@]12Oc1c(Cl)c(OC)cc(OC)c1C2=O [GRISEOFULVIN] | – | – | – | – | – | – | – | – | – | – | Reduction (Cavia porcellus [16]): 90% |
| Clc1ccc(COC(Cn2ccnc2)c2ccc(Cl)cc2Cl)c(Cl)c1 (stereo not drawn) [MICONAZOLE] | 12.5 µg/mL (≈ 30 µM) | 6.2 µg/mL (≈ 14.9 µM) | 6.2 µg/mL (≈ 14.9 µM) | 12.5 µg/mL (≈ 30 µM) | 6.2 µg/mL (≈ 14.9 µM) | 1.6 µg/mL (≈ 3.84 µM) | 1.6 µg/mL (≈ 3.84 µM) | 6.2 µg/mL (≈ 14.9 µM) | – | – | – |
